24 compounds from PubChem BioAssay AID624467 (The Scripps Research Institute Molecular Screening Center, 2012) can be followed below.

Screen size: about 360,000 compounds; about 3,600 (1%) were called active. Shown is part of a subset that was picked to be rich in actives. Values without a mark were called inactive.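 The calls were made as follows: active = activation above the mean activation of all test compounds in the run plus 3 SD (cut at about 38% in these data); inactive = the rest.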

Trace amine-associated receptor 1 (Homo sapiens), sequence (Q96RJ0 whole entry, looked up): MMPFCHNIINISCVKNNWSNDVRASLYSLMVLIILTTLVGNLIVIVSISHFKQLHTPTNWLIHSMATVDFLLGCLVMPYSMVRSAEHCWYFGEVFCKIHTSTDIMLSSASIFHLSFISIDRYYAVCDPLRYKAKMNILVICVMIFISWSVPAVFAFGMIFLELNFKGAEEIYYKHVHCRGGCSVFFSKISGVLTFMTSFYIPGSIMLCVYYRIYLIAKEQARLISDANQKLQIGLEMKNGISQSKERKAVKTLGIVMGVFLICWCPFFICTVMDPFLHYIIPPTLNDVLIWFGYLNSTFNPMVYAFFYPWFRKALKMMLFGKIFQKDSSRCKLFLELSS

This test addresses Trace amine-associated receptor 1 (Homo sapiens) (UniProt Q96RJ0). Description: human TAAR1 agonists, primary screen, Fluo-8 calcium fluorescence, CHO RD-HGA16 cells (AID 624467). As to conditions: CHO RD-HGA16 TAAR1, Fluo-8 calcium fluorescence; at 3 µM; stronger effect = higher value; vehicle wells 0%, saturating PEA agonist 100%. Summed up: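 System: CHO-derived RD-HGA16 cells with stable Gα16 and human TAAR1. Times: 17-24 h plating, Fluo-8 75 min 37 °C, 30 min RT. Measured by: calcium-sensitive Fluo-8 signal, excitation 470-495, emission 515-575 nm. Read-out basis: % activation relative to PEA EC100 response. Control set: DMSO and PEA EC100. Repeats: no replicates (n 1).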
Consider `O=C(Nc1c(Cl)c(C2CC2)nn1-c1ccccc1)C(Cl)(Cl)Cl`, for which the activation is 1.51%.
As for `CCCc1cc(C(=O)Nc2ccc(Cl)cn2)cs1`, the figure is 0.75%.
For `COc1ccc(OC)c(C(C)NC(=S)Nc2ccc(S(=O)(=O)Nc3ncccn3)cc2)c1` (centres undefined), the activation is 1.66%.
As for `CSc1ccc(NC(=O)N2CC(C)OC(C)C2)cc1` (centres undefined), the figure is 6.32%; as for `COc1ccc(OC)c(NC(=O)c2ccc3c(c2)CCN3S(C)(=O)=O)c1`, 2.63%.
As for `CC(C)(C)n1ncc2c(=O)n(Cc3c(Cl)cccc3Br)cnc21`, the figure is 38.2% (active); as for `COc1ccc(CCNC(=O)COC(=O)Cc2ccccc2F)cc1`, 2.06%; as for `O=C(NCc1ccccc1)[C@H]1CCCN1C(=O)[C@H]1CCCN1C(=O)N1CCOCC1`, 1.52%.
Take `[2H]C(CCOS(N)(=O)=O)c1ccccc1` (centres undefined): the activation is -0.46%.
The result for `NC(N)=N/N=C/c1ccc(OCc2ccc(Cl)cc2Cl)cc1` reads 84.3% (active).
The result for `Cc1cc2cc3c(N)[nH]nc3nc2cc1C` reads 2.1%; that for `COc1ccccc1-c1c(C#N)c(N)nc2c1CCC2`, -0.25%.
As for `Cc1nc2ccccc2c(C)c1C(=O)c1ccc(F)cc1`, the activation was 12.1%.
As for `Cc1ccccc1-c1nc(CS(=O)(=O)CC(=O)NC(C)c2ccccc2)c(C)o1` (centres undefined), the figure is -0.93%.
The result for `S=C(Nc1ccc(Br)cc1Cl)NC1CCN(Cc2ccccc2)CC1` reads 18%; that for `CCN(CC)P(=O)(Nc1ccc(SC(F)F)cc1)c1ccc(N(C)C)cc1NC(=O)c1ccco1` (centres undefined), 1.83%; that for `O=C(O)C1C2C=CC(O2)C1C(=O)NCCc1cccc(Cl)c1` (centres undefined), 76.8% (active).
The result for `Cn1nc(C(F)(F)F)c(C(=O)Nc2cccc(C(F)(F)F)c2)c1SCc1ccc(Cl)cc1` reads 11%; that for `C=CCOC(=O)C1=C[C@H](c2ccc(Br)cc2)C[C@H](OCCCCO)O1`, 8.86%.
With `CCN(CC)c1ccc2oc(=O)c(C)nc2c1`, the activation was 81% (active).
As for `C[C@H](O)[C@@H]1CN2CCc3ccc(-c4ccc5c(c4)OCO5)cc3[C@@H]2C[C@@H]1N(C)C(=O)C1CCCCC1`, the figure is -1.03%; as for `O=S(=O)(Nc1cc(S(=O)(=O)N2CCOCC2)ccc1N1CCCC1)c1cccs1`, -2.22%.
The result for `CCOC(=O)[C@]12CCCC=C1N(CCC1=CCCCC1)C(=O)[C@H](CC(=O)NCCCOC)C2` reads -0.95%; that for `COc1ccc(-c2c(C#Cc3ccccc3)c3ccccc3n2C)cc1`, 1.86%.
